Results collected from several papers.
Compare with care: the assays were run in different laboratories.
Target: Serine/threonine-protein kinase Sgk1 (SGK1, Homo sapiens, UniProt O00141)
Sequence (O00141 1-431, as in one of the studies): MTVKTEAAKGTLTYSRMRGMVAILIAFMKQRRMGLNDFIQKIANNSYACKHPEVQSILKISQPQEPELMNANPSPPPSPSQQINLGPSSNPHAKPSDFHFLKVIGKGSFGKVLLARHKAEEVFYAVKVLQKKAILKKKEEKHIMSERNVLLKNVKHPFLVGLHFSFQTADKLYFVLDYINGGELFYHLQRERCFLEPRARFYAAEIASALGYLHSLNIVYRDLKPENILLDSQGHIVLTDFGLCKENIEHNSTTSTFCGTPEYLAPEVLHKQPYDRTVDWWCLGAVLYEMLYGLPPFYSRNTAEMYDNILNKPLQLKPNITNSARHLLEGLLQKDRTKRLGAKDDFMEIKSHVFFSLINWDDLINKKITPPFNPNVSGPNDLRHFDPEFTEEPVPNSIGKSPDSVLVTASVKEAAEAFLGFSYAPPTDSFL

SMILES | test | conditions | remaining binding [%]
O=C(Nc1c[nH]nc1C(=O)NC1CCNCC1)c1cc(F)cc(F)c1 | binding, competition with immobilised ligand | 1 µM | 100
FC(F)(F)Oc1cccc(-c2cnc3ccc(-c4ccncc4)nn23)c1 | binding, competition with immobilised ligand | 5 µM | 75
CC(=O)N1CCC(c2ccc(C(=O)NC3=NCCN3)cc2C(F)(F)F)CC1 | cell-free assay, competition with immobilised ligand | 1 µM | 100
COc1cnc(Nc2cccc(S(N)(=O)=O)c2)nc1N1CCN(c2ccccc2)CC1 | binding, competition with immobilised ligand | 1 µM | 76
CN(CCCC(F)(F)F)c1nccc(-c2cnn3ncccc23)n1 | binding | 1 µM | 85
O=C1NC(c2ccccn2)Sc2ccccc21 (stereo not shown) | cell-free assay, competition with immobilised ligand | 1 µM | 87
CC1CCCN1c1nccc(-c2cnn3ncccc23)n1 (stereo not shown) | binding | 1 µM | 86
O=C(NCc1ncc(C(F)(F)F)cc1Cl)c1ccc2c(c1)C1(CCS(=O)(=O)CC1)[C@@H](C1CC1)N2S(=O)(=O)c1ccc(F)cc1 | cell-free assay, competition with immobilised ligand | 1 µM | 77
COc1cnc(Nc2cccc(S(N)(=O)=O)c2)nc1N1CCN(c2ccccc2)C(=O)C1 | binding, competition with immobilised ligand | 1 µM | 94
Cc1nc(Cc2cccc(C(F)(F)F)c2)sc1-c1ccc(C(N)=O)nc1 | cell-free assay, competition with immobilised ligand | 1 µM | 100
CN(C)c1nccc(-c2cnc3ncccn23)n1 | binding | 1 µM | 79
O=C(c1ccc(Nc2ncc(Cl)c(-c3ccc(Cl)s3)n2)cc1)N1CCC(N2CCCC2)CC1 | binding, competition with immobilised ligand | 1 µM | 0.1
CCN1CCN(Cc2ccc(C(=O)Nc3ccc(C)c(Oc4ccc5c(c4)CC(=O)N5)c3)cc2C(F)(F)F)CC1 | binding, competition with immobilised ligand | 1 µM | 79
CNCc1ccccc1-c1csc([C@H](C)Nc2nc(C)nc3cc(OC)c(OC)cc23)c1 | cell-free assay, competition with immobilised ligand | 1 µM | 91
CN(c1nccc(-c2cnn3ncccc23)n1)C1CC1 | binding | 1 µM | 100
O=C(c1ccc(Nc2nccc(-c3cc4ccccc4s3)n2)cc1)N1CCC(N2CCCC2)CC1 | binding, competition with immobilised ligand | 1 µM | 1.1
c1cnn2ncc(-c3ccnc(N4CCC45COC5)n3)c2c1 | binding | 1 µM | 55
O=C(N[C@H]1CCCCC/C=C\C2C[C@@]2(C(=O)O)NC(=O)[C@@H]2C[C@@H](Oc3ccncc3)CN2C1=O)OC1CCCC1 (stereo partly shown) | binding, competition with immobilised ligand | 1 µM | 100
C[C@H]1CCN(c2nccc(-c3cnn4ncccc34)n2)C1 | binding | 1 µM | 68
CC(=O)Nc1c(C(C)=O)c(=O)n(C)c2nc(-c3ccc(Cl)cc3Cl)c(-c3ccc(Cl)cc3)cc12 | cell-free assay, competition with immobilised ligand | 1 µM | 100
Cc1cnc(Nc2ccc(C(=O)N3CCC(N4CCCC4)CC3)cc2)nc1-c1cc2ccccc2s1 | binding, competition with immobilised ligand | 1 µM | 0.2
N[C@H]1CCN(c2nccc(-c3cnn4ncccc34)n2)C1 | binding | 1 µM | 91
